According to ChEMBL document CHEMBL5331127, “Discovery of ARD-2051 as a Potent and Orally Efficacious Proteolysis Targeting Chimera (PROTAC) Degrader of Androgen Receptor for the Treatment of Advanced Prostate Cancer” (J Med Chem, 2023):
Activity calls are given as the source filed them. The rule behind the calls is not given here.

Key:
[1] = molecular target: Voltage-gated inwardly rectifying potassium channel KCNH2 (Homo sapiens, UniProt Q12809); assay: Inhibition of human ERG expressed in HEK293 cells by whole cell patch clamp assay; type: toxicity, cell-based
How it was run: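 Manual whole-cell patch clamp at room temperature on HEK293 cells stably expressing hERG. Compound tested at 3 and 30 μM in duplicate; terfenadine as positive control.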

[2] = Downregulation of KLK3 gene expression in human VCaP cells at 30 nM incubated for 24 hrs by qRT-PCR analysis; type: functional
How it was run: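 LNCaP cells (RPMI 1640) or VCaP cells (DMEM Glutamax), both with 10% FBS, treated for 24 h. KLK3 mRNA measured by qRT-PCR and calculated by the comparative CT method against GAPDH and vehicle.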

[3] = Drug concentration in ICR mouse plasma at 10 mg/kg, po measured after 24 hrs; type: ADME, organism-based
How it was run: (§1)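 Mice given a single 10 mg/kg dose by oral gavage, 3 mice per time point. Plasma drug levels measured at 1, 3, 6 and 24 h; mean ± SD reported.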

[4] = Half life in ICR mouse at 2 mg/kg, iv measured upto 24 hrs by LC-MS/MS analysis; type: ADME, organism-based; details: in vivo
How it was run: (§2)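 Male ICR mice (2 mg/kg), male SD rats (1 mg/kg) or male Beagle dogs (1 mg/kg) given a single intravenous dose in 10% PEG400 + 90% PBS adjusted to pH 8.0 with NaOH.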

Mus musculus [5] = assay: In vivo induction of androgen receptor degradation in human VCaP cells xenografted in CB17 SCID mouse assessed as reduction in TMPRSS2 mRNA level at 12.5 mg/kg, po measured after 6 to 24 hrs by qRT-PCR analysis; type: functional, organism-based; details: time 6-24 hrs
Cytochrome P450 2C9 = Cytochrome P450 2C9 (Homo sapiens, UniProt P11712); assay: Inhibition of CYP2C9 in human liver microsomes preincubated for 5 mins followed by NADPH addition and measured after 10 mins by LC/MS analysis; type: ADME, Microsome
[6] = Metabolic stability in dog hepatocytes assessed as half life at 1 uM measured upto 120 mins in presence of NADPH by LC-MS/MS analysis; type: ADME, cell-based, Canis lupus familiaris, Hepatocyte; details: 2 h
[7] = AUC(0 to t) in ICR mouse at 2 mg/kg, iv measured upto 24 hrs by LC-MS/MS analysis; type: ADME, organism-based; set-up: time < 24 hrs, dose 2 mg/kg, route iv; details: in vivo; how it was run: as §2
Cytochrome P450 3A4 = Cytochrome P450 3A4 (Homo sapiens, UniProt P08684); assay: Inhibition of CYP3A4 in human liver microsomes using testosterone as substrate preincubated for 5 mins followed by NADPH addition and measured after 5 mins by LC/MS analysis; type: ADME, Microsome
[8] = Downregulation of KLK3 gene expression in human VCaP cells at 1 nM incubated for 24 hrs by qRT-PCR analysis; type: functional
How it was run: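 VCaP cells (ATCC) grown in DMEM with Glutamax plus 10% FBS at 37 °C, 5% CO2. Cells treated 24 h; KLK3 mRNA measured by qRT-PCR, expression by comparative CT method, normalised to GAPDH (ΔCT) and then to vehicle control (ΔΔCT).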

Mus musculus [9] = assay: In vivo induction of androgen receptor degradation in human VCaP cells xenografted in CB17 SCID mouse assessed as reduction in KLK3 mRNA level at 12.5 mg/kg, po measured after 6 to 24 hrs by qRT-PCR analysis; type: functional, organism-based; details: time 6-24 hrs
[10] = Drug concentration in CB17 SCID mouse plasma xenografted with human VCaP cells at 12.5 mg/kg, po measured after 6 hrs by LC-MS/MS analysis; type: ADME, organism-based
How it was run: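 SCID mice bearing one VCaP tumour each given a single oral 12.5 mg/kg dose in 100% PEG200. Plasma and tumour tissue collected at 6 and 24 h, 3 mice per time point. Values are mean ± SD.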

[11] = Metabolic stability in human liver microsomes assessed as half life at 1 uM measured upto 45 mins in presence of NADPH by LC-MS/MS analysis; type: ADME, Microsome; details: 0.75 h
How it was run: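 Pooled liver microsomes from each species: 1 μM compound with 0.5 mg/mL microsomes and 1.7 mM NADPH in 0.1 M K-phosphate, pH 7.4, 5 mM MgCl2, 37 °C. Sampled at 0, 5, 10, 15, 30 and 45 min with cold ACN quench. No-NADPH incubation as negative control; ketanserin as positive control. LC-MS/MS; half-life from ln(remaining) versus time.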

[12] = Plasma protein binding in human at 1 uM after 5 hrs by equilibrium dialysis based LC-MS/MS analysis; type: ADME, cell-free
How it was run: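 Equilibrium dialysis of pooled plasma of each species spiked at 1 μM against 0.1 M sodium phosphate, pH 7.4. 5 h at 37 °C with shaking at 60 rpm. Both sides matrix-matched, ACN/IS quench, LC/MS. % bound = 100 − (buffer/plasma peak-area ratio × 100); recovery also calculated. Warfarin as reference.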

[13] = molecular target: T1, Androgen receptor (Homo sapiens) (UniProt P10275); assay: Induction of androgen receptor degradation in human VCaP cells at 0.1 uM after 24 hrs by Western blotting analysis relative to control; type: cell-based
T1 sequence (whole entry): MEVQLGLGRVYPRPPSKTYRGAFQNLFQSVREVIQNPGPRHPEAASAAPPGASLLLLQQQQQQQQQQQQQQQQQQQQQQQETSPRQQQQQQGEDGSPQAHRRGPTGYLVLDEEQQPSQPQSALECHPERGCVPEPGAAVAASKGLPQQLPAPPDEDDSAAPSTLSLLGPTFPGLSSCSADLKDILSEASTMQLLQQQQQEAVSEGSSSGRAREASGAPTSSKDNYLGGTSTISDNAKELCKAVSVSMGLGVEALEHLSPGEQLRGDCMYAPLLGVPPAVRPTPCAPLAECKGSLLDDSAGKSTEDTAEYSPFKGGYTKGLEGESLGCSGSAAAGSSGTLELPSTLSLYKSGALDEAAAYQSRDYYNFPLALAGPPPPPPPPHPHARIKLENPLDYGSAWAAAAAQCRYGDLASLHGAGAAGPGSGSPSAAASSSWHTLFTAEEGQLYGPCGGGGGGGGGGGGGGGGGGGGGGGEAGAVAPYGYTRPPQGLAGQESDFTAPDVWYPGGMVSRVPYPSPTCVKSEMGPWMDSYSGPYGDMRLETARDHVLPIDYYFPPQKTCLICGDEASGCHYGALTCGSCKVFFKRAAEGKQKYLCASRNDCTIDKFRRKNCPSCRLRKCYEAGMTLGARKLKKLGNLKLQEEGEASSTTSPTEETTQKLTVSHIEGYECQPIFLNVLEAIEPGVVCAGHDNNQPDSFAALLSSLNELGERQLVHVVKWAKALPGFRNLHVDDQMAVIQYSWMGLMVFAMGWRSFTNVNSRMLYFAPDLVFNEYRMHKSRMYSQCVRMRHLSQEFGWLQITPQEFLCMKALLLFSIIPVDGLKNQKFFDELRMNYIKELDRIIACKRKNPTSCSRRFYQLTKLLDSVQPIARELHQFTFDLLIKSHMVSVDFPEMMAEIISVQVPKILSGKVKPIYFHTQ
How it was run: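 VCaP cells treated for 24 h at 10, 100 or 1000 nM. AR protein measured by Western blotting.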

[14] = Drug concentration in ICR mouse plasma at 10 mg/kg, po measured after 3 hrs; type: ADME, organism-based; how it was run: as §1

Sequence of Cytochrome P450 3A4 (P08684 whole entry): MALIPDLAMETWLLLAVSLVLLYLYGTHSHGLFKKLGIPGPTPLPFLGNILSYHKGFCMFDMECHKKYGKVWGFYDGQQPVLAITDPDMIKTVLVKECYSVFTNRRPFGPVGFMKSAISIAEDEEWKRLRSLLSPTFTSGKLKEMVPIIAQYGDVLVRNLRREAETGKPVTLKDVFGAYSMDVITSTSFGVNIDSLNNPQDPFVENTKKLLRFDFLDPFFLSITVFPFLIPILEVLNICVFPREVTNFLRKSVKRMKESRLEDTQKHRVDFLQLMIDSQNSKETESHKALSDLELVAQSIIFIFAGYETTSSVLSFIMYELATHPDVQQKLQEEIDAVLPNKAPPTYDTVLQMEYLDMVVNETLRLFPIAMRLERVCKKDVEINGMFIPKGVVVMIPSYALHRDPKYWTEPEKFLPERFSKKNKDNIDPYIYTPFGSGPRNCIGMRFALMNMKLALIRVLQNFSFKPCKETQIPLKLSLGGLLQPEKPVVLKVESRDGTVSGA
Sequence of Cytochrome P450 2C9 (P11712 whole entry): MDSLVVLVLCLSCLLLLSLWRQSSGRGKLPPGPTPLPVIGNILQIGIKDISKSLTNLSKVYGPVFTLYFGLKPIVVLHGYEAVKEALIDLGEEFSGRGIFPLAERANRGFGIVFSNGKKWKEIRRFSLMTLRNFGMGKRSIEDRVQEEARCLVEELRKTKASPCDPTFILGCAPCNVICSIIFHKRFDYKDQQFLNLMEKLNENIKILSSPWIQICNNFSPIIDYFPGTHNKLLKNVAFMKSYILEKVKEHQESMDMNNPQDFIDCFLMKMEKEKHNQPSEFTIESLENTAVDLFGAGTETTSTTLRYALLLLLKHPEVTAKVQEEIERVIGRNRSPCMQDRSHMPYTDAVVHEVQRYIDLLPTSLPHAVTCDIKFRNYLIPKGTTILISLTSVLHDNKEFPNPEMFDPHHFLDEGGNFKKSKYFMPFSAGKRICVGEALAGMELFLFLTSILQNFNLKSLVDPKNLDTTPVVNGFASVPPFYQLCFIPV
Sequence of Voltage-gated inwardly rectifying potassium channel KCNH2 (Q12809 whole entry): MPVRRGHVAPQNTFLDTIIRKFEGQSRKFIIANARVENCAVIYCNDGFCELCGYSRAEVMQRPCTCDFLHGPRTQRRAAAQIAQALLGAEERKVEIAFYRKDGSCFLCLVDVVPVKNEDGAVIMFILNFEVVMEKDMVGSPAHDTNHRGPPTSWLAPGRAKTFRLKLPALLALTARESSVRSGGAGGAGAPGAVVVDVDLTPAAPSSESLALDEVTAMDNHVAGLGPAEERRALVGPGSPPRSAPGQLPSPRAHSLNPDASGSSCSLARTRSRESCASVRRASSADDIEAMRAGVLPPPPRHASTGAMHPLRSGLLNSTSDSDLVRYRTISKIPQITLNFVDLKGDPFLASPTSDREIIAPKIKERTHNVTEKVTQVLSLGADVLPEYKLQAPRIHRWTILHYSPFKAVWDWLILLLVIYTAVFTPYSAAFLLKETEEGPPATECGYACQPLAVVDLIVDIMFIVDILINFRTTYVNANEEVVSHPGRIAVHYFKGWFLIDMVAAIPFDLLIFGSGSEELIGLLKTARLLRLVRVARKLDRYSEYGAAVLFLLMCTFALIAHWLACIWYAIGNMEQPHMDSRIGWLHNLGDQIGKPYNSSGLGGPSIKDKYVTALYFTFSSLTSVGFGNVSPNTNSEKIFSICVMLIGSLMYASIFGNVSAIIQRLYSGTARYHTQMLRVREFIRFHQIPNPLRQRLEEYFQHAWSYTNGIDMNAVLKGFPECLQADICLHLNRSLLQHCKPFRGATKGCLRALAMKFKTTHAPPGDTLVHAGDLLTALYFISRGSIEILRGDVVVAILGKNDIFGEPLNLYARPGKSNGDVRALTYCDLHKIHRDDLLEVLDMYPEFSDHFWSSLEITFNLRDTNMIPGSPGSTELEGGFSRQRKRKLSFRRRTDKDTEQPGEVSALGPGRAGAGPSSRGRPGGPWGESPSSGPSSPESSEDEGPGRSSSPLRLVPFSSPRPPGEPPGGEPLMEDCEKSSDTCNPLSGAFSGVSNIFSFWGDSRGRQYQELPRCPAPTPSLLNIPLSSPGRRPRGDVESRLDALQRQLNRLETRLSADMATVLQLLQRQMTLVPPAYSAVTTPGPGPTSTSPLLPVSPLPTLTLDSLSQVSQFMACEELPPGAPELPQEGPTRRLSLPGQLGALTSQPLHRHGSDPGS

**Q.** With `C[C@H]1CC2(CCN(c3ccc(C(=O)N4CCN(C5CN(c6ccc7c(c6)C(=O)N(C6CCC(=O)NC6=O)C7=O)C5)CC4)cc3)CC2)CN1c1ccc(C#N)c(Cl)c1` (stereo partly specified) as the compound, how does the IC50 [1] read?
**A.** > 30 µM

**Q.** What about the Activity [2] of the same compound?
**A.** 87%

**Q.** What about the concentration at 24 h [3] of the same compound?
**A.** 77 ng/mL

**Q.** What about the t1/2 [4] of the same compound?
**A.** 5 h

**Q.** And the Activity (Mus musculus [5])?
**A.** Active

**Q.** And the IC50 (Cytochrome P450 2C9)?
**A.** > 10 µM

**Q.** And the t1/2 [6]?
**A.** > 2 h

**Q.** What about the AUCt [7] of the same compound?
**A.** 8850 ng·h/mL

**Q.** And the IC50 (Cytochrome P450 3A4)?
**A.** > 10 µM

**Q.** And the Activity [8]?
**A.** 51%

**Q.** What about the Activity (Mus musculus [9]) of the same compound?
**A.** Active

**Q.** And the concentration at 6 h [10]?
**A.** 985 ng/mL

**Q.** And the t1/2 [11]?
**A.** > 1 h

**Q.** What about the PPB [12] of the same compound?
**A.** 99.1%

**Q.** And the Activity [13]?
**A.** > 95%

**Q.** And the concentration at 3 h [14]?
**A.** 664 ng/mL
